Measured values from ChEMBL document CHEMBL2417466, “An extended pyrrolobenzodiazepine-polyamide conjugate with selectivity for a DNA sequence containing the ICB2 transcription factor binding site” (2013).
Calls of active or inactive are those of the source. The rule behind the calls is not given here.

Assays:
[1] = Cytotoxicity against human NCI60 cells; format: functional; conditions: for CC50: read-out: LC50 (the source's name)
Outline: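 Screened in the NCI 60 human tumour cell-line panel. Values are GI50 (50% growth inhibition), TGI (total growth inhibition) and LC50 (50% lethality) concentrations, each reported as the mean across the 60-cell-line panel.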

[2] = Cytotoxicity against human NCI60 cells assessed as concentration required for total growth inhibition; format: functional
Outline: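 NCI 60 human tumor cell line screen. TGI is the concentration causing total growth inhibition, given as the mean across the 60-cell-line panel.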

DNA [3] = assay: Binding affinity to calf thymus DNA at 5 uM after 18 hrs by UV-visible spectrophotometric analysis; format: nucleic-acid assay; conditions: Bos taurus
Outline: (§1)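 Calf thymus DNA at 50 μM bp with ligand fixed at 5 μM. Buffer was 10 mM sodium phosphate, 1 mM EDTA, pH 7.00, with ≤0.3% DMSO. Incubated at 37 °C, then melted at 1 °C/min from 50–99 °C while monitoring absorbance at 260 nm. Buffer baseline subtracted and DMSO-corrected. ΔTm = Tm(DNA+ligand) − Tm(DNA), run in triplicate.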

DNA [4] = assay: Binding affinity to calf thymus DNA at 5 uM after 4 hrs by UV-visible spectrophotometric analysis; format: nucleic-acid assay; conditions: Bos taurus; outline: as §1
Homo sapiens [5] = organism: Homo sapiens; assay: Binding affinity to 170 bp human DNA topoisomerase 2-alpha promoter ICB2 site at 1 uM after 17 hrs by DNase 1 footprinting assay
Outline: (§2)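 170 bp Topo IIα promoter fragment (ICB1 and ICB2) PCR-amplified from human genomic DNA, IR700 end-labeled, used at 4 nM final. Incubated in the dark for 17 h at room temperature. DNase I digestion for 8 min, stopped with EDTA. Denaturing sequencing gel with IR dye detection and G+A markers.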

Homo sapiens [6] = organism: Homo sapiens; assay: Binding affinity to 170 bp human DNA topoisomerase 2-alpha promoter ICB1 site at 1 uM after 17 hrs by DNase 1 footprinting assay; outline: as §2
NIH/3T3 [7] = assay: Binding affinity to topo 2-alpha ICB1 (5'-CAGGGATTGGCTGGT-3') in mouse NIH/3T3 cells nuclear extract assessed as inhibition of NF-Y transcription factor binding at 5 uM preincubated for 1.5 hrs and by electrophoretic mobility shift assay; format: cell-free
Outline: (§3)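 Nuclear extract from NIH3T3 cells grown in DMEM with 10% newborn calf serum. 5 μg extract held at 4 °C for 30 min in K-Hepes pH 7.9 buffer with poly(dI-dC). About 0.1 ng of 32P end-labeled double-stranded ICB1 or ICB2 oligonucleotide then added for 2 h at room temperature. Run on 4% native polyacrylamide gel at 4 °C with autoradiography. Cold and mutated oligonucleotides served as controls.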

NIH3T3 = assay: Binding affinity to topo 2-alpha ICB2 (5'-CTACGATTGGTTCTT-3') in mouse NIH/3T3 cells nuclear extract assessed as inhibition of NF-Y transcription factor binding at 5 uM preincubated for 1.5 hrs by electrophoretic mobility shift assay; format: cell-free; outline: as §3
Homo sapiens [8] = organism: Homo sapiens; assay: Binding affinity to 170 bp human DNA topoisomerase 2-alpha promoter ICB1 site at 5 uM after 17 hrs by DNase 1 footprinting assay; outline: as §2
NIH/3T3 [9] = assay: Binding affinity to Topo 2-alpha ICB1 (5'-CAGGGATTGGCTGGT-3') in mouse NIH/3T3 cells nuclear extract assessed as inhibition of NF-Y transcription factor binding at 50 uM preincubated for 1.5 hrs by electrophoretic mobility shift assay; format: cell-free; outline: as §3

Activity (Homo sapiens [6]) | Compound | GI50 [1] [µM] | CC50 [1] [µM] | TGI [2] [µM] | ΔTm (DNA [3]) [°C] | ΔTm (DNA [4]) [°C] | Activity (Homo sapiens [5]) | inhibition (NIH/3T3 [7]) | inhibition (NIH3T3) | Activity (Homo sapiens [8]) | inhibition (NIH/3T3 [9])
 | COC(=O)c1cc(NC(=O)c2nc(NC(=O)c3cc(NC(=O)CCCOc4cc5c(cc4OC)C(=O)N4CCC[C@H]4C=N5)cn3C)cn2C)cn1C | 0.003 | 6.6 | 0.02 | 16.9 | 16 |  |  |  |  | 
 | COC(=O)c1cc(NC(=O)c2cc(NC(=O)c3cc(NC(=O)CCCOc4cc5c(cc4OC)C(=O)N4CCC[C@H]4C=N5)cn3C)cn2C)cn1C | 0.015 | 1.1 | 0.032 | 20.2 | 18.7 |  |  |  |  | 
 | COC(=O)c1cc(NC(=O)c2nc(NC(=O)c3nc(NC(=O)CCCOc4cc5c(cc4OC)C(=O)N4CCC[C@H]4C=N5)cn3C)cn2C)cn1C | 0.0038 | 6.8 | 0.037 | 15.4 | 15 |  |  |  |  | 
 | CCOC(=O)c1nc(NC(=O)c2nc(NC(=O)c3cc(NC(=O)CCCOc4cc5c(cc4OC)C(=O)N4CCC[C@H]4C=N5)cn3C)cn2C)cn1C | 0.0135 | 9.5 | 0.027 | 15.2 | 14.8 |  |  |  |  | 
Active | COC(=O)c1cc(NC(=O)c2cc(NC(=O)CCCOc3cc4c(cc3OC)C(=O)N3CCC[C@H]3C=N4)cn2C)cn1C |  |  |  |  |  | Active | Active | Active |  | 
 | CCOC(=O)c1nc(NC(=O)c2nc(NC(=O)c3nc(NC(=O)CCCOc4cc5c(cc4OC)C(=O)N4CCC[C@H]4C=N5)cn3C)cn2C)cn1C | 0.0871 | 15.4 | 1.29 | 12 | 11.7 |  |  |  |  | 
 | COC(=O)c1cc(NC(=O)c2cc(NC(=O)c3nc(NC(=O)CCCOc4cc5c(cc4OC)C(=O)N4CCC[C@H]4C=N5)cn3C)cn2C)cn1C | 0.0013 | 2.3 | 0.024 | 21.1 | 19.8 | Active |  | Active | Active | Active
 | CCOC(=O)c1csc(NC(=O)c2csc(NC(=O)c3cc(NC(=O)CCCOc4cc5c(cc4OC)C(=O)N4CCC[C@H]4C=N5)cn3C)n2)n1 |  |  |  | 8.4 | 8.1 |  |  |  |  | 
 | CCOC(=O)c1csc(NC(=O)c2cc(NC(=O)c3cc(NC(=O)CCCOc4cc5c(cc4OC)C(=O)N4CCC[C@H]4C=N5)cn3C)cn2C)n1 | 0.0029 | 8.9 | 0.028 | 18.6 | 17.7 |  |  |  |  | 
 | COC(=O)c1cc(NC(=O)c2cc(NC(=O)c3csc(NC(=O)CCCOc4cc5c(cc4OC)C(=O)N4CCC[C@H]4C=N5)n3)cn2C)cn1C | 0.0014 | 4.4 | 0.03 | 18.2 | 17.4 |  |  |  |  | 
 | CCOC(=O)c1csc(NC(=O)c2cc(NC(=O)c3csc(NC(=O)CCCOc4cc5c(cc4OC)C(=O)N4CCC[C@H]4C=N5)n3)cn2C)n1 |  |  |  | 7.8 | 7.1 |  |  |  |  | 
 | CCOC(=O)c1nc(NC(=O)c2cc(NC(=O)c3cc(NC(=O)CCCOc4cc5c(cc4OC)C(=O)N4CCC[C@H]4C=N5)cn3C)cn2C)cn1C | 0.0038 | 6.8 | 0.037 | 18.7 | 17.6 |  |  |  |  | 
 | COC(=O)c1cc(NC(=O)c2csc(NC(=O)c3cc(NC(=O)CCCOc4cc5c(cc4OC)C(=O)N4CCC[C@H]4C=N5)cn3C)n2)cn1C | 0.0028 | 9.1 | 0.05 | 20.7 | 19.9 |  |  |  |  | 
 | CCOC(=O)c1csc(NC(=O)c2csc(NC(=O)c3csc(NC(=O)CCCOc4cc5c(cc4OC)C(=O)N4CCC[C@H]4C=N5)n3)n2)n1 | 0.282 | 15.8 | 2.04 | 10.9 | 10.7 |  |  |  |  | 
 | CCOC(=O)c1nc(NC(=O)c2cc(NC(=O)c3nc(NC(=O)CCCOc4cc5c(cc4OC)C(=O)N4CCC[C@H]4C=N5)cn3C)cn2C)cn1C | 0.0042 | 12.3 | 0.141 | 16.2 | 15.7 |  |  |  |  | 
